Assay results published in paper PMC5508592 (The New England journal of medicine, 2016).
Like-named read-outs stand apart in the source and are kept apart here.

Legend:
[1] = tested on: DhhCre;Nf1fl/fl model of neurofibromatosis type 1–related neurofibromas; details: cited from earlier work
[2] = type: in vivo
[3] = tested on: neurofibromatosis type 1–related plexiform neurofibromas; experiment: Response evaluation by volumetric MRI analysis of plexiform neurofibroma volume; type: in vivo, human
[4] = tested on: plexiform neurofibroma–related complications; experiment: Anecdotal report of amelioration of complications of plexiform neurofibroma; type: in vivo, human
[5] = Plasma pharmacokinetics of selumetinib in patients during cycle 1; type: in vivo, human
How it was run: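 Pediatric patients who consented received oral test compound capsules every 12 h, continuously in 28-day cycles, at 20, 25 or 30 mg per square meter (nomogram by body-surface area). Plasma was sampled in cycle 1 on day 1 before dosing and 0.5, 1, 2, 3, 5, 8, 10–12, 24 and 30–36 h after, and on day 27 before dosing. Parent and N-desmethyl metabolite were assayed; noncompartmental PK analysis.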

[6] = tested on: phosphorylated extracellular signal-regulated kinase (ERK); experiment: Pharmacodynamics in mouse tumor samples; details: in vivo
[7] = children with low-grade gliomas; cited from earlier work
[8] = tested on: plexiform neurofibromas; details: 4 of 83 patients; phase 2 trial; cited from earlier work
[9] = 20-mg group, 7 patients with condition at baseline
[10] = 25-mg group, 3 patients with condition at baseline
[11] = 30-mg group, 3 patients with condition at baseline

## O=C(NOC[C@H](O)CO)c1ccc(F)c(F)c1Nc1ccc(I)cc1F [PD0325901]
[1]
  Effect on neurofibroma volume: tumor shrinkage in the majority of mice

## Cn1cnc2c(F)c(Nc3ccc(Br)cc3Cl)c(C(=O)NOCCO)cc21 [selumetinib]
[2]; 30 mg per square meter twice daily
  Tolerability of 30 mg per square meter relative to maximum tolerated dose: exceeded the maximum tolerated dose
[2]; children, oral, every 12 hours, continuous dosing in 28-day cycles, approximately 60% of the recommended adult dose
  Maximum tolerated dose: 25 mg per square meter
[2]; human, in vivo
  Dose-limiting toxic effect: cellulitis: Grade 3 (2 patients)
  Dose-limiting toxic effect: decreased left ventricular ejection fraction: Grade 3 (1 patient)
  Dose-limiting toxic effect: rash: Grade 3 (1 patient)
  Dose-limiting toxic effect: urticaria: Grade 3 (1 patient)
  Dose-limiting toxic effects in later cycles: cellulitis: 1 patient
  Dose-limiting toxic effects in later cycles: creatine kinase elevation: 4 patients
  Dose-limiting toxic effects in later cycles: oral mucositis: 3 patients
  Left ventricular ejection fraction after decrease: 50%
  Serial ophthalmologic examinations: no abnormalities, with the exception of a grade 1 asymptomatic cataract at cycle 16 in 1 patient
  Severity of most selumetinib-related adverse events: mild (grade 1)
  Treatment stopped because of dose-limiting toxic effects: 1
[2]; in vivo
  Effect on height or weight: No measurable effect
  Reversibility of dose-limiting toxic effects: reversible
[3]; 5 of 9 patients
  Partial response, documented progressive disease at enrollment: 56%
[3]; 6 of 7 patients
  Partial response, no previous volumetric data available at enrollment: 86%
[3]; 9 patients with confirmed tumor growth before enrollment, range, 23 to 46
  Median time free of progression: 26 cycles
[3]; 17 of the 24 patients, tumor volume decrease from baseline ≥20%
  Confirmed partial response: 71%
[3]; 20-mg group (N = 12)
  Median best response (range): −31 (−6 to −47) % volume change from baseline
  Median time to best response (range): 22 (5 to 42) mo
[3]; 20-mg group (N = 12), tumor volume decrease from baseline ≥20% for at least 4 weeks
  Partial response: 9 (75) no. (%)
[3]; 20-mg group, of 4 patients
  No. with response, insufficient information on progression status at entry: 3
  No. with response, nonprogressive disease at trial entry: 4
  No. with response, progressive disease at trial entry: 2
[3]; 25-mg group (N = 6)
  Median best response (range): −34 (−16 to −44) % volume change from baseline
  Median time to best response (range): 18 (9 to 22) mo
[3]; 25-mg group (N = 6), tumor volume decrease ≥20%
  Partial response: 5 (83) no. (%)
[3]; 25-mg group, of 2 patients
  No. with response, insufficient information on progression status at entry: 2
[3]; 25-mg group, of 4 patients
  No. with response, progressive disease at trial entry: 3
[3]; 30-mg group (N = 6)
  Median best response (range): −19 (−13 to −34) % volume change from baseline
  Median time to best response (range): 8 (5 to 24) mo
[3]; 30-mg group (N = 6), tumor volume decrease ≥20%
  Partial response: 3 (50) no. (%)
[3]; 30-mg group, of 1 patient
  No. with response, insufficient information on progression status at entry: 1
  No. with response, progressive disease at trial entry: 0
[3]; 30-mg group, of 4 patients
  No. with response, nonprogressive disease at trial entry: 2
[3]; Patient 7 (30-mg group)
  Tumor volume reduction since reinitiation at a reduced dose: 25%
[3]; Patient 7 (30-mg group), when selumetinib was restarted
  Increase in plexiform neurofibroma volume from baseline after drug interruption: 9.6%
[3]; all 24 patients
  Median change from baseline in plexiform neurofibroma volume (best response): −31%
  Range of change from baseline in plexiform neurofibroma volume (best response): −5.8 to −47%
[3]; all patients, range, 5 to 42
  Median time to maximum response: 20 cycles
[3]; in vivo
  Partial response, tumors assessed as stable at enrollment: 2 of 2
  Patients with partial response who maintain their response status to date: 15 of the 17
[3]; range, 6 to 42
  Median duration of partial response: 23 cycles
[3]; to date
  Disease progression (tumor volume increase from baseline of ≥20%): No patients have had disease progression
[4]; 20-mg group, 3 patients with condition at baseline
  Motor dysfunction: no. of patients with improvement: 2
[4]; [9]
  Disfigurement: no. of patients with improvement: 2
  Pain: no. of patients with improvement: 4
[4]; [10]
  Motor dysfunction: no. of patients with improvement: 3
  Pain: no. of patients with improvement: 3
[4]; 25-mg group, 6 patients with condition at baseline
  Disfigurement: no. of patients with improvement: 3
[4]; [11]
  Motor dysfunction: no. of patients with improvement: 0
  Pain: no. of patients with improvement: 1
[4]; 30-mg group, 5 patients with condition at baseline
  Disfigurement: no. of patients with improvement: 0
[5]; 20 to 30 mg per square meter
  Drug exposure with increasing dose: less than dose-proportional
[5]; plasma
  Selumetinib plasma concentrations versus N-desmethyl metabolite: exceeded those of the N-desmethyl metabolite at all time points
[5]; plasma, cycle 1, 18 patients
  Absorption: absorbed rapidly
[6]
  Phosphorylated ERK in mouse tumor samples: transient decrease
[7]
  Maximum tolerated dose: 25 mg per square meter

## pegylated interferon alfa-2b
[8]
  Patients with tumor volume decrease from baseline of at least 20%: 5%
